TAAR1 antagonist: human TAAR1 antagonists, primary screen, Fluo-8 calcium fluorescence, CHO RD-HGA16 cells; Trace amine-associated receptor 1 (Homo sapiens), Q96RJ0; antagonist; inhibition, % at 3 µM; 360,000 compounds, 1.5% hits;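 active = inhibition above a per-plate cutoff, the mean inhibition of test compounds on that plate plus 3 SD, cut at about 49% in these data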;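 also: 0% = DMSO plus EC80 beta-PEA response and 100% = DMSO alone without agonist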
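Test system: RD-HGA16 CHO cells with stable hTAAR1 and Gα16 / Probe or stimulus: EC80 β-phenethylamine stimulus / Times: seeding 17-24 h prior, 75-min 37 °C, 30-min RT dye loading / Detection: Fluo-8 calcium-sensitive fluorescence / Read-out basis: % inhibition scaled between DMSO and EC80 PEA controls / Repeats: singlicate, one well per test compound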
TAAR1 agonist: human TAAR1 agonists, primary screen, Fluo-8 calcium fluorescence, CHO RD-HGA16 cells; Trace amine-associated receptor 1 (Homo sapiens), Q96RJ0; vehicle wells 0%, saturating PEA agonist 100%; activation, % at 3 µM; 360,000 compounds, 0.99% hits;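 active = activation above the mean activation of all test compounds in the run plus 3 SD, cut at about 38% in these data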
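Test system: RD-HGA16 (CHO) cells co-expressing Gα16 and hTAAR1 | Doses: Single dose, 3 µM | Schedule: 17-24 h seeding, 75 min 37 °C dye, 30 min RT | Evaluation: % activation from peak over basal fluorescence ratio, DMSO-to-PEA scaled | Technique: Kinetic Fluo-8 calcium fluorescence | Benchmarks: Low control DMSO, high control PEA (EC100)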
OXTR agonist: human OXTR agonists, primary screen, fluorescence, CHO-OTR cells, Fluo-8 calcium; Oxytocin receptor (Homo sapiens), P30559; Fluo-8 calcium fluorescence; normalized: DMSO 0%, oxytocin 100%; activation, % at 3 µM; 320,000 compounds, 0.32% hits;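 active = activation above the mean of all tested compounds plus 3 SD, cutoff set per screening run, cut at about 20% in these data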;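 also: peak over basal fluorescence ratio from a 100 s FLIPR kinetic read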
V1aR counter: agonists of human V1a receptor, primary screen, counter-screen for OXTR agonist project, fluorescence, CHO-V1R cells. Vasopressin V1a receptor (Homo sapiens), P37288. activation, % at 3 µM. 320,000 compounds, 0.25% hits. Fluo-8 calcium fluorescence, agonist mode; 0% DMSO, 100% 3 nM vasopressin;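 active = activation above the mean activation of all tested compounds plus 3 SD, per screening run, cut at about 20% in these data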;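 also: signal is peak over basal fluorescence ratio across a 100 second FLIPR read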
Target sequence (P37288 whole entry, looked up): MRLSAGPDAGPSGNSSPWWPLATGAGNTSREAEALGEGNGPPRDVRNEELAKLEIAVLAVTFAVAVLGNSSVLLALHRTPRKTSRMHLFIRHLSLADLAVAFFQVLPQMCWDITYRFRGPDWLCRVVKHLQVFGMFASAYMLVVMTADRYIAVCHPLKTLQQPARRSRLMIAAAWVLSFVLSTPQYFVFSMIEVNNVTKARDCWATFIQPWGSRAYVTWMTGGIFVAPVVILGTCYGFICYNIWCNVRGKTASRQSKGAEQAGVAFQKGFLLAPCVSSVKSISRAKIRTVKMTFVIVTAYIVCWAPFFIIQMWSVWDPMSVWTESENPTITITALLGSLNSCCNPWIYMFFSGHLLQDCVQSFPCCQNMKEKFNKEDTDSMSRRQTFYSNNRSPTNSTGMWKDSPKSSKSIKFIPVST
OXTR potentiate: human OXTR potentiators, primary screen, fluorescence, CHO-OTR cells, Fluo-8 calcium; AID 2445, 2010; Fluo-8 calcium fluorescence, potentiator mode; 0% = oxytocin EC15, 100% = EC100; activation, % at 3 µM; Oxytocin receptor (Homo sapiens), P30559; 320,000 compounds, 0.061% hits;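 active = activation above that plate's cutoff, the mean activation of tested compounds plus 3 SD, cut at about 6.6% in these data, passing the limit was not always enough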;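 also: 100% uses oxytocin at 75 nM as the full agonist control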
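Assay system: CHO-OTR cells, human receptor / Also added: oxytocin at about EC15, sub-maximal agonist stimulus / Dosing: single dose, 3.0 µM nominal final compound concentration / Incubation: 6 min pre-incubation, 100 s read / Technique: Fluo-8 calcium dye fluorescence / Read-out: % activation vs EC15 and EC100 oxytocin / Benchmarks: EC15 oxytocin low, 75 nM oxytocin high / Replicates: singlicate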
TAAR1 ag confirm: human TAAR1 agonists, retest of hits, confirmation, Fluo-8 calcium fluorescence, CHO RD-HGA16 cells; shares compounds with TAAR1 agonist; scaled: DMSO 0%, maximal phenethylamine 100%; activation, % at 3 µM; 2,400 compounds, 82% hits;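 active = activation above a cutoff set at the run's mean compound activation plus 3 SD, cut at about 39% in these data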
Ga16 ag counter: nonselective calcium mobilization agonists, CHO-Ga16 cells, counter-screen for hTAAR1 agonist project, cell-based, fluorescence, CHO-Ga16 parental line. shares compounds with TAAR1 agonist. Fluo-8 calcium fluorescence; normalized to maximal ATP response, DMSO zero. activation, % at 3 µM. 2,400 compounds, 50% hits. AID 651787, 2012;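 active = activation above the run cutoff, the mean activation over all tested wells plus 3 SD, cut at about 12% in these data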;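 also: 0% = DMSO wells and 100% = maximal ATP response on the peak over basal ratio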
TAAR1 desens: TAAR1 desensitization by agonist hits, confirmation, counter-screen for TAAR1 agonist project, cell-based, fluorescence, tachyphylaxis. 2,400 compounds, 46% hits. inhibition, % at 3 µM. CHO RD-HGA16 hTAAR1, Fluo-8 calcium, beta-PEA response inhibition. AID 651951, 2012. shares compounds with TAAR1 agonist;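 active = inhibition above the run cutoff, the mean inhibition of all test compounds plus 3 SD, cut at about 49% in these data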;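 also: beta-PEA stimulus applied at its EC80; loss of beta-PEA calcium signal after compound pretreatment read as receptor desensitization; 0% = DMSO with beta-PEA at EC80 and 100% = DMSO alone without agonist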
Ga16 antag count: inhibition of ATP-evoked calcium response in CHO-Ga16 cells, counter-screen for TAAR1 agonist project, cell-based, fluorescence; AID 651952, 2012; shares compounds with TAAR1 agonist; inhibition, % at 3 µM; 2,400 compounds, 39% hits; CHO-Ga16 ATP-induced calcium, Fluo-8 fluorescence;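 active = inhibition above the plate's mean compound inhibition plus 3 SD, computed per plate, cut at about 22% in these data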;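 also: 0% = EC80 ATP with DMSO and 100% = DMSO wells without ATP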
* marks the source's active call; other numbers are inactive results; . = not tested or not shown. Hits are enriched below; roughly 2.3% of the tested compounds scored in any of these assays.

SMILES | TAAR1 antagonist | TAAR1 agonist | OXTR agonist | V1aR counter | OXTR potentiate | TAAR1 ag confirm | Ga16 ag counter | TAAR1 desens | Ga16 antag count
COc1ccc(C=NCC2OCCc3ccccc32)cc1OC (stereo not given) | . | . | 0.4 | 1.8 | -1.7 | . | -0.6 | . | 6.9
N#C/C(=C\c1ccccn1)c1nc2ccccc2s1 | 75.0* | 71.7* | 27.5* | 30.6* | -16.1 | 19.1 | 29.2* | 41.5 | 52.9*
COc1ccc(CNC(=O)c2sc(=O)n(Cc3ccccc3C)c2C)cc1 | 70.3* | 105.7* | . | . | . | 121.8* | 82.1* | 84.7* | 53.8*
Oc1ccc(C2CNCc3sccc32)cc1O (stereo not given) | 78.2* | 91.6* | 0.7 | 1.3 | -2.3 | 104.7* | 6.3 | 94.6* | 4.8
CC(=O)n1c(-c2ccccc2)c(CO)c2ccccc21 | -3.3 | 1.6 | -0.4 | -0.5 | -12.7 | . | . | . | .
COc1cccc(C(=O)CC(=O)C(=O)Nc2cccc([N+](=O)[O-])c2C)c1 | 12.0 | 59.7* | 0.4 | 0.7 | -20.8 | 120.5* | 74.9* | 77.4* | 40.7*
CN1CCN(C(=O)Nc2cccc3ccccc23)CC1 | 3.4 | 0.7 | 0.2 | 0.7 | 2.2 | . | . | . | .
C/C=C(\C)C(=O)OC1c2c(ccc3ccc(=O)oc23)OC(C)(C)C1OC(C)=O (stereo not given) | 62.2* | 50.8* | 1.2 | 0.9 | -16.1 | 45.5* | 29.1* | 79.1* | 53.7*
CCOC(=O)c1c(NC(=O)C(C)N2CCN(C(=O)c3ccco3)CC2)sc2c1CCCC2 (stereo not given) | 87.0* | 84.3* | 1.5 | 2.9 | -5.4 | 42.2* | 36.6* | 70.8* | 58.8*
CC(C)(C)OC(=O)NCCCCCNC(=O)c1[nH]cnc1C(=O)N[C@@H](CCCCNC(=O)OC(C)(C)C)C(=O)OC(C)(C)C | . | . | -2.3 | 0.1 | -12.3 | . | . | . | .
O=C(Cc1ccccc1)NC(NCCc1ccccc1)C(Cl)(Cl)Cl (stereo not given) | 8.6 | 43.5* | -0.7 | 3.1 | -24.1 | 49.9* | 2.3 | 15.0 | 7.6
COc1cc(CN2CCCC(C(=O)c3ccc(C(C)(C)C)cc3)C2)cc(OC)c1O (stereo not given) | -8.2 | 53.9* | 2.2 | 3.4 | -7.7 | 18.3 | 9.1 | -1.9 | 10.3
Cc1cc(NS(=O)(=O)c2c(C)[nH]c(=O)[nH]c2=O)ccc1Br | 37.5 | 73.3* | . | . | . | -0.5 | 3.9 | 5.5 | 7.0
COc1ccccc1CNC(=O)c1cc(S(=O)(=O)N2CCN(c3ccccc3)CC2)ccc1Cl | 17.2 | -1.3 | . | . | . | . | . | . | .
CCc1ccc(OCC(=O)NNC(=O)c2cc3ccccc3o2)cc1 | 71.2* | 75.1* | -0.4 | 0.2 | -14.1 | 15.3 | 4.9 | 6.4 | 10.8
C[C@@H](C(=O)NCCc1ccccc1)N1C(=O)N2CCc3c([nH]c4ccccc34)[C@@]2(C)C1=O | 67.6* | 71.4* | 3.1 | 0.3 | -3.6 | 67.7* | 5.1 | 31.5 | 13.4
CC1CCCN(CCC(=O)c2ccccc2)C1 (stereo not given) | 25.3 | 71.9* | . | . | . | 85.2* | 4.2 | 39.5 | 4.9
COc1cc(NC(=O)c2cccs2)cc(OC)c1 | 6.1 | 11.5 | -1.9 | -1.7 | -5.1 | . | . | . | .
CCOC(=O)c1c(NC(=O)COC(=O)CCNS(=O)(=O)c2ccccc2)sc(C(=O)N(C)C)c1C | 11.0 | 4.9 | . | . | . | . | . | . | .

Screens as filed in PubChem.
